One block for each molecule: values may come before it. The source made the active and inactive calls. No cut-off for these calls is given here.
How the values were obtained:
[1] = Inhibition of osteoclastogenesis in human […] CD14+ pre-osteoclasts assessed as blocked of osteoclast differentiation in presence of M-CSF and RANKL at 10 uM measured after 11 days by TRAP staining method relative to control; format: functional; details: 264 h, time 11 day
In short: (§1)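 Human CD14+ cells came from donor PBMCs by Ficoll centrifugation (500g, 25 min) and CD14 microbead MACS selection. They were seeded at 45 x 10^4 cells/well in α-MEM, 10% FCS, 25 ng/ml hM-CSF. From day 3, medium with 25 ng/ml hM-CSF and 100 ng/ml hRANKL ± compound was changed twice weekly; about 11 days. TRAP-stained multinucleated cells were counted, as % vs RANKL positive control. Monocyte lots differed between series.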

[2] = Inhibition of osteoclastogenesis in human bone marrow derived CD14+ pre-osteoclasts assessed as blocked of osteoclast differentiation in presence of M-CSF and RANKL at 1 uM measured after 11 days by TRAP staining method relative to control; format: functional; details: 264 h, time 11 day; in short: as §1
[3] = Inhibition of osteoclastogenesis in human bone marrow derived CD14+ pre-osteoclasts assessed as blocked of osteoclast differentiation in presence of M-CSF and RANKL at 5 uM measured after 11 days by TRAP staining method relative to control; format: functional; details: 264 h, time 11 day; in short: as §1
[4] = Cytotoxicity against human bone marrow derived CD14+ pre-osteoclasts upto 10 uM; format: tissue-based; details: osteoclast
Monocyte [5] = assay: Inhibition of osteoclastogenesis in human bone marrow derived CD14+ monocytes assessed as decrease in RANKL-induced NFATc1 mRNA expression at 1 to 10 uM measured after 4 days by qRT-PCR method; format: functional; details: dose 1-10 µM, time 4.0 day
In short: (§2)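 CD14+ cells were seeded and, from day 3, treated with 25 ng/ml hM-CSF and 100 ng/ml hRANKL ± compound for 4 days. Target mRNA was measured by qRT-PCR, normalized to GAPDH, with comparative Ct quantification. Each assay was performed in triplicate.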

Monocyte [6] = assay: Inhibition of osteoclastogenesis in human bone marrow derived CD14+ monocytes assessed as decrease in RANKL-induced TRAP mRNA expression at 1 to 10 uM measured after 4 days by qRT-PCR method; format: functional; details: dose 1-10 µM, time 4.0 day; in short: as §2
Monocyte [7] = assay: Effect on p38 expression in human M-CSF treated human bone marrow derived CD14+ monocytes at 10 uM preincubated for 4 hrs followed by IL-6 stimulation and measured after 15 mins by Western blot assay; format: functional, tissue-based; details: time 4.25 hrs
In short: (§3)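 Human CD14+ monocytes were cultured 3 days with 25 ng/ml M-CSF. They were then treated with vehicle or 10 µM compound for 4 h without FBS and M-CSF, and stimulated with IL-6 (25 ng/mL) for 15 min. Equal-protein lysates were run on SDS-PAGE and transferred to PVDF. Blots were probed overnight at 4°C with primary antibodies, with fluorescent secondary detection.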

Monocyte [8] = assay: Effect on ERK expression in human M-CSF treated human bone marrow derived CD14+ monocytes at 10 uM preincubated for 4 hrs followed by IL-6 stimulation and measured after 15 mins by Western blot assay; format: functional; details: time 4.25 hrs; in short: as §3
[9] = molecular target: MAP kinase p38 (Homo sapiens) (UniProt O15264+Q15759+Q16539+P53778); assay: Effect on p38 phosphorylation in human M-CSF treated human bone marrow derived CD14+ monocytes at 10 uM preincubated for 4 hrs followed by IL-6 stimulation and measured after 15 mins by Western blot assay; details: Monocyte, time 4.25 hrs; in short: as §3
[10] = molecular target: Signal transducer and activator of transcription 3 (Homo sapiens) (UniProt P40763); assay: Inhibition of STAT3 phosphorylation at Ser-727 in human M-CSF treated human bone marrow derived CD14+ monocytes at 10 uM preincubated for 4 hrs followed by IL-6 stimulation and measured after 15 mins by Western blot assay; details: Monocyte, time 4.25 hrs; in short: as §3
Monocyte [11] = assay: Effect on ERK phosphorylation in human M-CSF treated human bone marrow derived CD14+ monocytes at 10 uM preincubated for 4 hrs followed by IL-6 stimulation and measured after 15 mins by Western blot assay; details: time 4.25 hrs; in short: as §3
Monocyte [12] = assay: Inhibition of osteoclastogenesis in human bone marrow derived CD14+ monocytes assessed as decrease in RANKL-induced Cathepsin K mRNA expression at 1 to 10 uM measured after 4 days by qRT-PCR method; format: functional; details: dose 1-10 µM, time 4.0 day; in short: as §2

Signal transducer and activator of transcription 3 (Homo sapiens), sequence (P40763 whole entry): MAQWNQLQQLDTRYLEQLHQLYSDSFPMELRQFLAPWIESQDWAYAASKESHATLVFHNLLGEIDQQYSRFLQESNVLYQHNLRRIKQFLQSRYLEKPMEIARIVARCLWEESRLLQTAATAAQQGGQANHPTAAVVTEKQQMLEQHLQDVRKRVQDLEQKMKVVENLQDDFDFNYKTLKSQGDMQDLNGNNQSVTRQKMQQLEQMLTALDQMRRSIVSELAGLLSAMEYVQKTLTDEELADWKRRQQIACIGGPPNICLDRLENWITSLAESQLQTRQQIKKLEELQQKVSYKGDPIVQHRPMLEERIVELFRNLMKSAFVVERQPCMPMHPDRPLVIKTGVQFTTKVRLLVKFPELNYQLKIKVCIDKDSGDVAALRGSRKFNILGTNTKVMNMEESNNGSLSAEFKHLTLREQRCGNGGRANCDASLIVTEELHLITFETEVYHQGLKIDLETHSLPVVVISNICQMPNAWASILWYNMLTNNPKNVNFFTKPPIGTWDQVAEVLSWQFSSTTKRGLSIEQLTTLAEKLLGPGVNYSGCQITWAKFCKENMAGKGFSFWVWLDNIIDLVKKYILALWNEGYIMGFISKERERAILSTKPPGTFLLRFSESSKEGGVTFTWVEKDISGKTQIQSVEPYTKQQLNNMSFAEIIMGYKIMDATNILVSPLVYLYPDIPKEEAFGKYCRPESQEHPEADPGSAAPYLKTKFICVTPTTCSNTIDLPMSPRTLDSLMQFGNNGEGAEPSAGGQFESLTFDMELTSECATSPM

Structure (SMILES): CCCCC/C(=N\S(=O)(=O)c1ccc(C)cc1)N1[C@H](C)CCC[C@@H]1C
inhibition at 10 µM [1]: 99.8%
inhibition at 1 µM [2]: 20.9%

Structure (SMILES): CCCCC1CCCCN(C(C)C)/C1=N/S(=O)(=O)c1ccc(C)cc1 (centres undefined)
inhibition at 10 µM [1]: 90.1%
inhibition at 1 µM [2]: 12.1%

Structure (SMILES): Cc1ccc(S(=O)(=O)/N=C2\CCCCCN2C(C)C)cc1
inhibition at 10 µM [1]: 39.3%
inhibition at 1 µM [2]: 27.1%

Structure (SMILES): Cc1ccc(S(=O)(=O)/N=C(\C=C2CCCCC2)N2[C@H](C)CCC[C@@H]2C)cc1
inhibition at 10 µM [1]: 23.3%
inhibition at 1 µM [2]: 25.5%

Structure (SMILES): COc1ccc(S(=O)(=O)/N=C(\CC2CCCCC2)N(C(C)C)C2CCOCC2)cc1
inhibition at 5 µM [3]: 28%
inhibition at 10 µM [1]: 39%
inhibition at 1 µM [2]: -14%

Structure (SMILES): COc1ccc(S(=O)(=O)/N=C(\CC2CCCCC2)N2[C@H](C)CCC[C@@H]2C)cc1
inhibition at 5 µM [3]: 62%
inhibition at 10 µM [1]: 98%

Structure (SMILES): Cc1ccc(S(=O)(=O)/N=C(\C2CCCCC2)N2[C@H](C)CCC[C@@H]2C)cc1
inhibition at 10 µM [1]: 24.1%
inhibition at 1 µM [2]: 22.8%

Structure (SMILES): C[C@@H]1CCC[C@H](C)N1/C(CC1CCCCC1)=N/S(=O)(=O)C[C@@]12CCC(CC1=O)C2(C)C
inhibition at 10 µM [1]: 57.5%
inhibition at 1 µM [2]: -1.5%

Structure (SMILES): C[C@@H]1CCC[C@H](C)N1/C(CC1CCCCC1)=N/S(=O)(=O)c1ccccn1
inhibition at 10 µM [1]: 44.9%
inhibition at 1 µM [2]: -20.2%

Structure (SMILES): COc1ccc(S(=O)(=O)/N=C(\CC2CCCCC2)N(C(C)C)C2CCSCC2)cc1
inhibition at 5 µM [3]: 53%
inhibition at 10 µM [1]: 93%
inhibition at 1 µM [2]: -10%

Structure (SMILES): C[C@@H]1CCC[C@H](C)N1/C(CC1CCCCC1)=N/S(=O)(=O)C(F)(F)F
inhibition at 10 µM [1]: 96.1%
inhibition at 1 µM [2]: -1.1%

Structure (SMILES): Cc1ccc(S(=O)(=O)/N=C2\CCCCN2C(C)C)cc1
inhibition at 10 µM [1]: 6.1%
inhibition at 1 µM [2]: 27.9%

Structure (SMILES): COc1ccc(S(=O)(=O)/N=C(\CC2CCCCC2)N(C(C)C)C2CCCC2)cc1
inhibition at 5 µM [3]: 26%
inhibition at 10 µM [1]: 99%
inhibition at 1 µM [2]: -86%

Structure (SMILES): CC(C)S(=O)(=O)/N=C(\CC1CCCCC1)N1[C@H](C)CCC[C@@H]1C
inhibition at 10 µM [1]: 12.6%
inhibition at 1 µM [2]: 1.6%

Structure (SMILES): COc1ccc(S(=O)(=O)/N=C(\CC2CCCCC2)N2CCCCCC2)cc1
inhibition at 5 µM [3]: 49%
inhibition at 10 µM [1]: 88%
inhibition at 1 µM [2]: -30%

Structure (SMILES): Cc1ccc(S(=O)(=O)/N=C(\CC2CCCCC2)N2CCCC3CCCCC32)cc1 (centres undefined)
inhibition at 10 µM [1]: 78.9%
inhibition at 1 µM [2]: 33.1%

Structure (SMILES): Cc1ccc(S(=O)(=O)/N=C(\CC2CCCC2)N2[C@H](C)CCC[C@@H]2C)cc1
inhibition at 10 µM [1]: 91.5%
inhibition at 1 µM [2]: 32.7%

Structure (SMILES): C[C@@H]1CCC[C@H](C)N1/C(CC1CCCCC1)=N/S(=O)(=O)N(C)C
inhibition at 10 µM [1]: 68.4%
inhibition at 1 µM [2]: 11.8%

Structure (SMILES): COc1ccc(S(=O)(=O)/N=C(\CC2CCCCC2)N(C(C)C)C2CCCCCCC2)cc1
Activity [4]: Toxic
inhibition at 5 µM [3]: 88%
inhibition at 10 µM [1]: 100%
inhibition at 1 µM [2]: 5%

Structure (SMILES): C[C@@H]1CCC[C@H](C)N1/C(CC1CCCCC1)=N/S(=O)(=O)c1cccnc1
inhibition at 10 µM [1]: 56.1%
inhibition at 1 µM [2]: -23.6%

Activity [9]: inactive
inhibition [10]: Active
Structure (SMILES): Cc1ccc(S(=O)(=O)/N=C(\CC2CCCCC2)N2[C@H](C)CCC[C@@H]2C)cc1
inhibition (Monocyte [5]): Active
inhibition (Monocyte [6]): Active
Activity (Monocyte [7]): inactive
Activity (Monocyte [8]): inactive
inhibition at 5 µM [3]: 72%
inhibition at 10 µM [1]: 97.9%
Activity (Monocyte [11]): inactive
inhibition (Monocyte [12]): Active
inhibition at 1 µM [2]: 35%

Structure (SMILES): COc1ccc(S(=O)(=O)/N=C(\CC2CCCCC2)N(C(C)C)C2CCCCCC2)cc1
inhibition at 5 µM [3]: 74%
inhibition at 10 µM [1]: 99%
inhibition at 1 µM [2]: -6%

Structure (SMILES): CCCCC1CCCN(C(C)C)/C1=N/S(=O)(=O)c1ccc(C)cc1 (centres undefined)
inhibition at 10 µM [1]: 80.6%
inhibition at 1 µM [2]: 31.9%

Structure (SMILES): C[C@@H]1CCC[C@H](C)N1/C(CC1CCCCC1)=N/S(=O)(=O)c1ccccc1
inhibition at 10 µM [1]: 97.9%
inhibition at 1 µM [2]: 3.3%

— ChEMBL document CHEMBL4732081, “Development of prohibitin ligands against osteoporosis” (Eur J Med Chem, 2021)
